Sampled rows, rich in hits. Any-hit rate of the full collection: about 3.5%.
RGS4 act = RGS4 potentiators or activators, primary screen, cell-based, HEK293 M3R inducible RGS4, calcium flux. B-score at 10 µM. carbachol calcium flux Fluo4; hits give low values. 0.92% of 310,000 active;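 active means B-score of the integrated calcium signal more than 4 SD below the library mean, with starting fluorescence not abnormally high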;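 further: negative B-score means reduced calcium response which marks RGS4 activation or potentiation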
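Detection: kinetic calcium fluorescence imaging with Fluo4-AM dye, 2 µM / Material: HEK293 cells with stable M3R and inducible RGS4 / Schedule: recording 10 s baseline at 1 Hz, 100 s post-agonist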
MrgX1 ag = agonists of human MrgX1 receptor, primary screen, HEK293 cells, Fluo-4 calcium flux | AID 588627, 2011 | B-score at 10 µM | Fluo-4 calcium fluorescence, agonist mode; hits give high values | 0.44% of 310,000 active | Mas-related G-protein coupled receptor member X1 (Homo sapiens), Q96LB2;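 active means calcium response B-score plate-corrected fluorescence ratio at least 3 library SD, with starting fluorescence B-score inside 5 SD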
Target sequence (Q96LB2 whole entry, looked up): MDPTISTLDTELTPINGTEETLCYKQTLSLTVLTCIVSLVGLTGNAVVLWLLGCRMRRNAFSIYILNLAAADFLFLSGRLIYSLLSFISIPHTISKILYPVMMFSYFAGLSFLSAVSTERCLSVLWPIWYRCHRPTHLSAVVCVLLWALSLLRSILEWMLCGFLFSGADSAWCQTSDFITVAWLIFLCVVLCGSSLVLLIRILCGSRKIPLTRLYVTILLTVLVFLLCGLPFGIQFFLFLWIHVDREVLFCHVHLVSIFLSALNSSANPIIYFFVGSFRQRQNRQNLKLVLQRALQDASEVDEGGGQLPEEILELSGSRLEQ
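Material: MrgX1-expressing HEK293 cells; input: 15,000 cells per well; doses: test compound given as first of three sequential additions; schedule: overnight plating before 1 h dye loading; technique: Fluo-4 NW calcium-flux fluorescence, kinetic read; evaluation: baseline-normalised fluorescence change ratio, B-scored; control set: plate-wise positive and negative controls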
MrgX1 antag = antagonists of human MrgX1 receptor, primary screen, HEK293 cells, Fluo-4 calcium flux; BAM8-22 antagonism; hits give low values; Mas-related G-protein coupled receptor member X1 (Homo sapiens), Q96LB2; B-score at 10 µM; AID 588676, 2011; 1.3% of 310,000 active;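 active means calcium-response B-score plate-corrected more than 3 library SD below zero, starting fluorescence within 5 deviations, no agonist response on first addition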;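 further: peak minus trough fluorescence over baseline after final BAM8-22 challenge near maximal dose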
RGS4 inh = RGS4 inhibitors, primary screen, cell-based, HEK293 M3R inducible RGS4, calcium flux | Fluo-4 calcium flux; hits give high values; triggered by carbachol at its EC20 | B-score at 10 µM | 0.45% of 310,000 active | AID 463165, 2010;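 active means B-score, a plate-corrected calcium signal, over three deviations above library mean, with baseline fluorescence within five deviations of library mean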;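 further: RGS4 expression induced by doxycycline in cells with stable M3 receptor; B-score is computed from the integrated fluorescence ratio over baseline after carbachol; higher B-score means a larger calcium signal and so more RGS4 inhibition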
Target sequence (P49798 whole entry, looked up): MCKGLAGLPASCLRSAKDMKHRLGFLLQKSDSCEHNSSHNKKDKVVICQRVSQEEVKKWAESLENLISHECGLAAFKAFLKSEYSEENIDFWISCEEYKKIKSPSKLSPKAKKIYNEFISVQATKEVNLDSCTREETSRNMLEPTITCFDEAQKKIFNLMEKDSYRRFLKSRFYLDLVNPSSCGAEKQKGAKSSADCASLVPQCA
MrgX1 allo act = positive allosteric modulators of MrgX1, primary screen, HEK293 cells, Fluo-4 calcium flux; FDSS; hits give high values; B-score at 10 µM; 0.63% of 310,000 active;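 active means plate-corrected calcium response at least 3 library SD above typical, normal starting fluorescence, not activating the receptor alone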;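 further: compound read alongside a low EC10 to EC30 dose of BAM8-22 agonist; peak minus trough fluorescence over baseline measured at the second addition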
MrgX1 allo conf = MrgX1 positive allosteric modulators, duplicate retest, confirmation, HEK293 cells, Fluo-4 calcium flux; AID 602413, 2012; Fluo-4 calcium fluorescence, FDSS; activation (ratio percentage), % at 10 µM; shares compounds with MrgX1 allo act; 13% of 1,200 active;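 active means ratio at least 3 SD above the weak peptide control, stable starting fluorescence, no direct agonism earlier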;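 further: compound followed by low BAM8-22 agonist challenge near EC20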
MrgX1 ant reconf = MrgX1 receptor antagonists, duplicate retest, confirmation, HEK293 cells, Fluo-4 calcium flux; shares compounds with MrgX1 antag; BAM8-22 calcium flux; hits give low values; remaining BAM8-22 calcium response % of control (hits give low values), % at 10 µM; 19% of 2,300 active;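 active means remaining agonist calcium response no higher than 100% minus 3 SD of agonist-only control wells, with starting fluorescence near control levels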;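 further: agonist BAM8-22 given at a near maximal EC90 to ECmax level; peak minus minimum fluorescence divided by baseline after agonist addition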
HEK293 Ca flux = nonspecific calcium signal in parental HEK293, confirmation, counter-screen for MrgX1 antagonist project, parental HEK293 cells, Fluo-4 calcium flux | 2% of 4,000 active | fluorescence ratio F(max-min)/F0 at 10 µM | Fluo-4 calcium fluorescence, FDSS | shares compounds with MrgX1 antag;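 active means duplicate-averaged calcium fluorescence ratio at least three times the standard deviation of buffer wells, a nonspecific response in parental cells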
HEK293 Ca counter = calcium response in parental HEK293 cells, primary screen, counter-screen for MrgX1 allosteric activator project, cell-based, Fluo-4 calcium flux, duplicate | shares compounds with MrgX1 antag | Fluo-4 fluorescence ratio; hits give high values | fluorescence ratio F(max-min)/F0 at 10 µM | 0.4% of 4,000 active;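 active means calcium fluorescence ratio, averaged over duplicates, at least 3 SD of the buffer-well ratio, meaning a nonspecific response in receptor-free cells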;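 further: untransfected parental HEK293 lacking MrgX1 used as counterscreen for MrgX1 allosteric activators; fluorescence change taken during the second addition on a kinetic imager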
HEK293 Ca cntr2 = calcium response in parental HEK293 cells, primary screen, counter-screen for MrgX1 agonist project, cell-based, Fluo-4 calcium flux, duplicate, agonist mode; shares compounds with MrgX1 antag; Fluo-4 calcium fluorescence (FDSS); hits give high values; fluorescence ratio F(max-min)/F0 at 10 µM; 8.7% of 4,000 active; AID 624115, 2012;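 active means calcium fluorescence ratio at least three times the spread of buffer wells, meaning a non-specific response in parental cells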
Each line names hits and unclear results; the compound was inactive in the other large screens (follow-up assays come after a bar, where shown).

O=C(Nc1ccccn1)c1csc2c1CCCC2	MrgX1 allo act 8.59 | MrgX1 allo conf inactive | HEK293 Ca flux inactive | HEK293 Ca counter inactive | HEK293 Ca cntr2 inactive
O=C(Cc1ccccc1)Nc1ccccc1C(=O)N1CCCCCC1	none
Cc1ccc(CNC(=O)C2CCCN(c3nc4ccsc4c(=O)s3)C2)cc1 (configuration not stated)	none
CC(=O)c1sc(NC(=O)COc2ccc(Cl)cc2C)nc1C	none
FC(F)(F)c1cnc(NNC(=S)Nc2cccnc2)c(Cl)c1	none
CN(Cc1ccccc1)C(=O)c1cc2ccccc2o1	none
COC(=O)c1c(NC(=O)COC(=O)c2ccc(Cl)cc2[N+](=O)[O-])sc2c1CCCCC2	none
NC(=O)CC(NC(=O)c1ccc(Cl)cc1)C(=O)NCCc1ccc(S(N)(=O)=O)cc1 (configuration not stated)	none
CCc1ccc(S(=O)(=O)NC(=S)NC2CCCCC2)cc1	MrgX1 allo act 16 | MrgX1 allo conf inactive | HEK293 Ca flux inactive | HEK293 Ca counter inactive | HEK293 Ca cntr2 inactive
CC(C)c1ccc(C(N)=S)cc1	MrgX1 allo act 14 | MrgX1 allo conf inactive | HEK293 Ca flux inactive | HEK293 Ca counter inactive | HEK293 Ca cntr2 inactive
N=c1sccn1CC(=O)N1N=C(c2ccc(Cl)cc2)CC1c1ccco1 (configuration not stated)	MrgX1 allo act 21 | MrgX1 allo conf inactive | HEK293 Ca flux inactive | HEK293 Ca counter inactive | HEK293 Ca cntr2 inactive
CCOC(=O)c1ccc(NC(=O)c2nc[nH]c2C(=O)N2CCC(C)CC2)cc1	none
O=C(Nc1ccccc1)Nc1ccc(Cl)c(S(=O)(=O)N2CCOCC2)c1	MrgX1 antag -8.11, MrgX1 allo act 7.75 | MrgX1 allo conf inactive | MrgX1 ant reconf inactive | HEK293 Ca flux inactive | HEK293 Ca counter inactive | HEK293 Ca cntr2 inactive
Cc1ccsc1C(=O)N1CCCC(N(C)Cc2ccccc2)C1 (configuration not stated)	none
COc1cc(OC)c(C(=O)NC23CC4CC(CC(C4)C2)C3)cc1OC	none
CN(CC(=O)Nc1ccccc1Cl)C(=O)c1cc(-c2cccs2)nn1-c1ccccc1	none
O=C(N/N=C\c1c(O)ccc2ccccc12)c1ccc(O)cc1	none
Cc1cccc(N2CCN(C(=O)c3ccc4c(c3)NC(=O)C(CSCc3cccc(F)c3)N4)CC2C)c1 (configuration not stated)	none
NS(=O)(=O)c1ccc(NC(=O)CSc2ncccn2)cc1	MrgX1 allo act 15.9 | MrgX1 allo conf inactive | HEK293 Ca flux inactive | HEK293 Ca counter inactive | HEK293 Ca cntr2 inactive
c1nc(N2CCC3(CC2)OCCO3)c2c3c(sc2n1)CCCC3	MrgX1 allo act 17 | MrgX1 allo conf inactive | HEK293 Ca flux inactive | HEK293 Ca counter inactive | HEK293 Ca cntr2 inactive
COc1ccccc1C1CC(c2c(-c3ccccc3)c3cc(Cl)ccc3[nH]c2=O)=NN1S(C)(=O)=O (configuration not stated)	none (no result: RGS4 act, RGS4 inh)
Cc1c(C(=O)c2ccccc2)oc2ccc3ccccc3c12	MrgX1 allo act 12.6 | MrgX1 allo conf inactive | HEK293 Ca flux inactive | HEK293 Ca counter 48.1 | HEK293 Ca cntr2 inactive
Cc1nn(C(C)C(=O)N2CCOCC2)c(C)c1[N+](=O)[O-] (configuration not stated)	none
O=C(C1CCCN(S(=O)(=O)c2ccc(Br)cc2)C1)N1CCOCC1 (configuration not stated)	none
O=C(C1CC1)N1CCc2cc(Br)cc(S(=O)(=O)N3CCCCCC3)c21	MrgX1 allo act 11 | MrgX1 allo conf inactive | HEK293 Ca flux inactive | HEK293 Ca counter inactive | HEK293 Ca cntr2 inactive
Cc1ccccc1-n1ncc2c1CC(C)(C)CC2NC(=O)CCC(F)(F)F (configuration not stated)	MrgX1 allo act 9.8 | MrgX1 allo conf inactive | HEK293 Ca flux inactive | HEK293 Ca counter inactive | HEK293 Ca cntr2 inactive
CCOC(=O)c1ccc2c(c1)nc(-c1ccccn1)n2CC	MrgX1 allo act 7.6 | MrgX1 allo conf inactive | HEK293 Ca flux inactive | HEK293 Ca counter inactive | HEK293 Ca cntr2 inactive
CN(Cc1ccccc1)Cc1nc2c(c(=O)n(C)c(=O)n2C)n1CCCc1ccccc1	MrgX1 allo act 8.1 | MrgX1 allo conf inactive | HEK293 Ca flux inactive | HEK293 Ca counter inactive | HEK293 Ca cntr2 inactive
CC(C)c1ccc(NC(=S)Nc2ccc3[nH]c(=O)[nH]c3c2)cc1	MrgX1 allo act 15 | MrgX1 allo conf inactive | HEK293 Ca flux inactive | HEK293 Ca counter inactive | HEK293 Ca cntr2 inactive
CC(C)C(=O)Nc1cccc(-c2nc3ncccc3o2)c1	none
Cc1ccccc1CCNC(=O)Cn1ccc2cc(S(=O)(=O)N3CCCC3)ccc21	MrgX1 allo act 7.1 | MrgX1 allo conf inactive | HEK293 Ca flux inactive | HEK293 Ca counter inactive | HEK293 Ca cntr2 inactive
O=C(NCCCn1cccn1)C1CCC(=O)N(Cc2cccc(C(F)(F)F)c2)C1 (configuration not stated)	MrgX1 allo act 7.78 | MrgX1 allo conf inactive | HEK293 Ca flux inactive | HEK293 Ca counter inactive | HEK293 Ca cntr2 inactive
Cc1ccc(-c2csc(NC(=O)C3CC=CCC3C(=O)O)c2C(=O)OC(C)C)cc1 (configuration not stated)	MrgX1 allo act 7.3 | MrgX1 allo conf inactive | HEK293 Ca flux inactive | HEK293 Ca counter inactive | HEK293 Ca cntr2 inactive

High-throughput results deposited in PubChem BioAssay by Johns Hopkins Ion Channel Center.
